In ChEMBL document CHEMBL4020804, “Minor phenolics from Angelica keiskei and their proliferative effects on Hep3B cells” (Bioorg Med Chem Lett, 2017):

How the values were obtained:
NIH3T3 [1] = experiment: Cytoprotective activity against GOX-induced oxidative stress in mouse NIH/3T3 cells assessed as cell survival at 10 uM treated for 5 hrs with 15 mU/ml GOX challenge by MTT assay (reference value: 42.71 +/- 2.10%); assay type: functional; conditions: NIH3T3, 5 h, read-out: Survival
NIH3T3 [2] = experiment: Cytoprotective activity against GOX-induced oxidative stress in mouse NIH/3T3 cells assessed as cell survival at 0.1 uM treated for 5 hrs with 15 mU/ml GOX challenge by MTT assay (reference value: 42.71 +/- 2.10%); assay type: functional; conditions: NIH3T3, 5 h, read-out: Survival
Hep 3B2 [3] = experiment: Proliferative activity against human Hep3B cells assessed as cell viability at 100 uM after 4 days by cell counting method relative to control; assay type: functional; conditions: 96 h, read-out: Activity
Summary of the method: (§1)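 Hep3B kept in DMEM/10% FBS, 37°C, 5% CO2, then seeded at 1×10^5 cells/ml in medium containing compound (0.1–100 μM; DMSO-only control) in monolayer. Cells were checked daily by microscope for attachment and morphology, and counted after 4 days, in triplicate, in three independent experiments. Counts are given as % of the 0 μM group.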

Hep 3B2 [4] = experiment: Proliferative activity against human Hep3B cells assessed as cell viability at 10 uM after 4 days by cell counting method relative to control; assay type: functional; conditions: 96 h, read-out: Activity; summary of the method: as §1
Hep 3B2 [5] = experiment: Cytoprotective activity against GOX-induced oxidative stress in human Hep3B cells assessed as cell survival at 1 uM treated for 5 hrs with 15 mU/ml GOX challenge by MTT assay (reference value: 41.51 +/- 1.39%); assay type: functional; conditions: read-out: Survival
NIH3T3 [6] = experiment: Cytoprotective activity against GOX-induced oxidative stress in mouse NIH/3T3 cells assessed as cell survival at 100 uM treated for 5 hrs with 15 mU/ml GOX challenge by MTT assay (reference value: 42.71 +/- 2.10%); assay type: functional; conditions: NIH3T3, 5 h, read-out: Survival
Hep 3B2 [7] = experiment: Cytotoxicity against human Hep3B cells assessed as effect on cell attachment at 0.1 to 100 uM measured every day during 4 days incubation period by microscopic method; assay type: cell-based; conditions: hep 3b2, 96 h; summary of the method: as §1
Hep 3B2 [8] = experiment: Proliferative activity against human Hep3B cells assessed as cell viability at 0.1 uM after 4 days by cell counting method relative to control; assay type: functional; conditions: 96 h, read-out: Activity; summary of the method: as §1
Hep 3B2 [9] = experiment: Cytoprotective activity against GOX-induced cytotoxicity in human Hep3B cells assessed as LDH release at 10 uM treated for 5 hrs with 15 mU/ml GOX challenge by spectrophotometric method (reference value: 60.94 +/- 1.18%); assay type: functional
Hep 3B2 [10] = experiment: Proliferative activity against human Hep3B cells assessed as cell viability after 4 days by cell counting method; assay type: functional, cell-based; summary of the method: as §1
Hep 3B2 [11] = experiment: Cytoprotective activity against GOX-induced cytotoxicity in human Hep3B cells assessed as LDH release at 100 uM treated for 5 hrs with 15 mU/ml GOX challenge by spectrophotometric method (reference value: 60.94 +/- 1.18%); assay type: functional
Hep 3B2 [12] = experiment: Cytoprotective activity against GOX-induced cytotoxicity in human Hep3B cells assessed as decrease in LDH release treated for 5 hrs with 15 mU/ml GOX challenge by spectrophotometric method; assay type: functional, cell-based
NIH3T3 [13] = experiment: Cytoprotective activity against GOX-induced cytotoxicity in mouse NIH/3T3 cells assessed as LDH release at 100 uM treated for 5 hrs with 15 mU/ml GOX challenge by spectrophotometric method (reference value: 63.34 +/- 1.85%); assay type: functional
Hep 3B2 [14] = experiment: Cytotoxicity against human Hep3B cells assessed as effect on cell morphology at 0.1 to 100 uM measured every day during 4 days incubation period by microscopic method; assay type: cell-based; conditions: hep 3b2, 96 h; summary of the method: as §1
Hep 3B2 [15] = experiment: Cytoprotective activity against GOX-induced cytotoxicity in human Hep3B cells assessed as LDH release at 0.1 uM treated for 5 hrs with 15 mU/ml GOX challenge by spectrophotometric method (reference value: 60.94 +/- 1.18%); assay type: functional
Hep 3B2 [16] = experiment: Cytoprotective activity against GOX-induced oxidative stress in human Hep3B cells assessed as cell survival at 100 uM treated for 5 hrs with 15 mU/ml GOX challenge by MTT assay (reference value: 41.51 +/- 1.39%); assay type: functional; conditions: read-out: Survival
NIH3T3 [17] = experiment: Cytoprotective activity against GOX-induced cytotoxicity in mouse NIH/3T3 cells assessed as decrease in LDH release treated for 5 hrs with 15 mU/ml GOX challenge by spectrophotometric method; assay type: functional, cell-based
NIH3T3 [18] = experiment: Cytoprotective activity against GOX-induced cytotoxicity in mouse NIH/3T3 cells assessed as LDH release at 10 uM treated for 5 hrs with 15 mU/ml GOX challenge by spectrophotometric method (reference value: 63.34 +/- 1.85%); assay type: functional
Hep 3B2 [19] = experiment: Cytoprotective activity against GOX-induced oxidative stress in human Hep3B cells assessed as cell survival at 10 uM treated for 5 hrs with 15 mU/ml GOX challenge by MTT assay (reference value: 41.51 +/- 1.39%); assay type: functional; conditions: read-out: Survival
Hep 3B2 [20] = experiment: Cytoprotective activity against GOX-induced oxidative stress in human Hep3B cells assessed as cell survival at 0.1 uM treated for 5 hrs with 15 mU/ml GOX challenge by MTT assay (reference value: 41.51 +/- 1.39%); assay type: functional; conditions: read-out: Survival
NIH3T3 [21] = experiment: Cytoprotective activity against GOX-induced oxidative stress in mouse NIH/3T3 cells assessed as increase in cell survival treated for 5 hrs with 15 mU/ml GOX challenge by MTT assay; assay type: functional, cell-based
Summary of the method: (§2)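 Cells plated at 7×10^4 per well; next day exposed for 5 h to compound (0.1–100 μM) with 15 mU/ml glucose oxidase in growth medium. Viability expressed relative to GOX-free cells; α-tocopherol positive control.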

Hep 3B2 [22] = experiment: Proliferative activity against human Hep3B cells assessed as cell viability at 1 uM after 4 days by cell counting method relative to control; assay type: functional; conditions: 96 h, read-out: Activity; summary of the method: as §1
NIH3T3 [23] = experiment: Cytoprotective activity against GOX-induced cytotoxicity in mouse NIH/3T3 cells assessed as LDH release at 0.1 uM treated for 5 hrs with 15 mU/ml GOX challenge by spectrophotometric method (reference value: 63.34 +/- 1.85%); assay type: functional
Hep 3B2 [24] = experiment: Cytoprotective activity against GOX-induced oxidative stress in human Hep3B cells assessed as increase in cell survival treated for 5 hrs with 15 mU/ml GOX challenge by MTT assay; assay type: functional, cell-based; summary of the method: as §2
NIH3T3 [25] = experiment: Cytoprotective activity against GOX-induced cytotoxicity in mouse NIH/3T3 cells assessed as LDH release at 1 uM treated for 5 hrs with 15 mU/ml GOX challenge by spectrophotometric method (reference value: 63.34 +/- 1.85%); assay type: functional
NIH3T3 [26] = experiment: Cytoprotective activity against GOX-induced oxidative stress in mouse NIH/3T3 cells assessed as cell survival at 1 uM treated for 5 hrs with 15 mU/ml GOX challenge by MTT assay (reference value: 42.71 +/- 2.10%); assay type: functional; conditions: NIH3T3, 5 h, read-out: Survival
Hep 3B2 [27] = experiment: Cytoprotective activity against GOX-induced cytotoxicity in human Hep3B cells assessed as LDH release at 1 uM treated for 5 hrs with 15 mU/ml GOX challenge by spectrophotometric method (reference value: 60.94 +/- 1.18%); assay type: functional

Compound	viability at 10 µM (NIH3T3 [1]) [%]	viability at 0.1 µM (NIH3T3 [2]) [%]	viability at 100 µM (Hep 3B2 [3]) [%]	viability at 10 µM (Hep 3B2 [4]) [%]	viability at 1 µM (Hep 3B2 [5]) [%]	viability at 100 µM (NIH3T3 [6]) [%]	Activity (Hep 3B2 [7])	viability at 0.1 µM (Hep 3B2 [8]) [%]	Activity (Hep 3B2 [9]) [%]	Activity (Hep 3B2 [10])	Activity (Hep 3B2 [11]) [%]	Activity (Hep 3B2 [12])	Activity (NIH3T3 [13]) [%]	Activity (Hep 3B2 [14])	Activity (Hep 3B2 [15]) [%]	viability at 100 µM (Hep 3B2 [16]) [%]	Activity (NIH3T3 [17])	Activity (NIH3T3 [18]) [%]	viability at 10 µM (Hep 3B2 [19]) [%]	viability at 0.1 µM (Hep 3B2 [20]) [%]	other results
O=C(/C=C/c1ccc(O)cc1)c1ccc(O)cc1O [ISOLIQUIRITIGENIN]	71.9	44.8	126	109	62.9	82.9	Non-Toxic	101	21.06	Dose-dependent effect	10.1	Dose-dependent effect	8.85	Non-Toxic	27.14	75.3	Dose-dependent effect	22.67	66.2	41.9	Activity (NIH3T3 [21]): Dose-dependent effect; viability at 1 µM (Hep 3B2 [22]): 103%; Activity (NIH3T3 [23]): 44.26%; Activity (Hep 3B2 [24]): Dose-dependent effect; Activity (NIH3T3 [25]): 26.03%; viability at 1 µM (NIH3T3 [26]): 59.2%; Activity (Hep 3B2 [27]): 24.29%
O=C1CC(c2ccc(O)cc2)Oc2cc(O)ccc21 (racemic)	111	74.1	135	112	88.4	126	Non-Toxic	100	4.93	Dose-dependent effect	3.82	Dose-dependent effect	2.63	Non-Toxic	11.57	112	Dose-dependent effect	5.51	98.8	70.7	Activity (NIH3T3 [21]): Dose-dependent effect; viability at 1 µM (Hep 3B2 [22]): 104%; Activity (NIH3T3 [23]): 18.42%; Activity (Hep 3B2 [24]): Dose-dependent effect; Activity (NIH3T3 [25]): 7.85%; viability at 1 µM (NIH3T3 [26]): 88.4%; Activity (Hep 3B2 [27]): 6.83%
CC(C)C(=O)O[C@@H]1Cc2c(ccc3ccc(=O)oc23)OC1(C)C	67.4	45.7	147	110	56.1	83.1	Non-Toxic	100	18.04	Dose-dependent effect	7.64	Dose-dependent effect	8.13	Non-Toxic	28.99	82.3	Dose-dependent effect	19.53	66.5	44.8	Activity (NIH3T3 [21]): Dose-dependent effect; viability at 1 µM (Hep 3B2 [22]): 101%; Activity (NIH3T3 [23]): 31.31%; Activity (Hep 3B2 [24]): Dose-dependent effect; Activity (NIH3T3 [25]): 25.89%; viability at 1 µM (NIH3T3 [26]): 55.6%; Activity (Hep 3B2 [27]): 23.78%
CC(C)=CCCC(C)(O)C1Cc2c(O)ccc(C(=O)/C=C/c3ccc(O)cc3)c2O1 (stereo not drawn)	57.5	43.5	113	104	49	77.8	Non-Toxic	100	19.08	Dose-dependent effect	8.14	Dose-dependent effect	12.35	Non-Toxic	25.13	76	Dose-dependent effect	15	62.1	42.9	Activity (NIH3T3 [21]): Dose-dependent effect; viability at 1 µM (Hep 3B2 [22]): 102%; Activity (NIH3T3 [23]): 27.7%; Activity (Hep 3B2 [24]): Dose-dependent effect; Activity (NIH3T3 [25]): 21.87%; viability at 1 µM (NIH3T3 [26]): 44.4%; Activity (Hep 3B2 [27]): 19.53%
